These results are taken from ChEMBL document CHEMBL5696442, “Discovery of type II inhibitors of TGFβ-activated kinase 1 (TAK1) and mitogen-activated protein kinase kinase kinase kinase 2 (MAP4K2)” (J Med Chem, 2015).

For orientation: inhibition means the change of the read-out against control, counted positive when it falls.

Assay [1] concerns the target T1, Serine/threonine-protein kinase greatwall (Homo sapiens) (UniProt Q96GX5).
T1 sequence (whole entry): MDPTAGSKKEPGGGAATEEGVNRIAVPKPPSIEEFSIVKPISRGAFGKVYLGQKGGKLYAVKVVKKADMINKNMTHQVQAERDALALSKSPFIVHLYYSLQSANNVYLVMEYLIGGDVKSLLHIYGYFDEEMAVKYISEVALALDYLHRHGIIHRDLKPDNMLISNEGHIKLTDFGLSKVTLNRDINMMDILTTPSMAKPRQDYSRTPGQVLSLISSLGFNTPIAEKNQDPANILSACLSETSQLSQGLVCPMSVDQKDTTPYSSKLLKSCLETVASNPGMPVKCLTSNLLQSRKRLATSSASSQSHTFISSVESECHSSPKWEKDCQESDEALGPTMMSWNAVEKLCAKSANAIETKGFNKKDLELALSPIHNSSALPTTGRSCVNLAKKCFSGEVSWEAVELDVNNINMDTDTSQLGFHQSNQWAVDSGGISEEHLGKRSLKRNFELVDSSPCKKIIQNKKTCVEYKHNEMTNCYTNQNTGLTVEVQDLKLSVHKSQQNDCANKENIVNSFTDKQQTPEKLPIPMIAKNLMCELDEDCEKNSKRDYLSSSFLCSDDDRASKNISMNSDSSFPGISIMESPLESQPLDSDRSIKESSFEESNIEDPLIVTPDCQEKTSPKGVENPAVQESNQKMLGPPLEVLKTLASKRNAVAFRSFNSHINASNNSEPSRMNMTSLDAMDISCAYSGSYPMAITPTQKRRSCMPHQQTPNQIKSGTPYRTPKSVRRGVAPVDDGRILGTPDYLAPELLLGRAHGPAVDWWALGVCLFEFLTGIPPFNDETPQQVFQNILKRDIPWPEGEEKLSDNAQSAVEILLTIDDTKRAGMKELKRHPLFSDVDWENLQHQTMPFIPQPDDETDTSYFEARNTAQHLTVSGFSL
Description: Inhibition of MASTL ATP labeling site in human Huh-7 cell lysate at 1 uM by KiNativ Profiling analysis relative to control. It counts as subcellular.

Assay [2] addresses Protein kinase C beta type (Homo sapiens) (UniProt P05771). Nature of the assay: Inhibition of PKCb Lys2 labeling site in human Huh-7 cells at 1 uM by KiNativ Profiling analysis relative to control. It counts as cell-based.
Assay [3] deals with T2, Mitogen-activated protein kinase kinase kinase kinase 2 (Homo sapiens) (UniProt Q12851).
T2 sequence (whole entry): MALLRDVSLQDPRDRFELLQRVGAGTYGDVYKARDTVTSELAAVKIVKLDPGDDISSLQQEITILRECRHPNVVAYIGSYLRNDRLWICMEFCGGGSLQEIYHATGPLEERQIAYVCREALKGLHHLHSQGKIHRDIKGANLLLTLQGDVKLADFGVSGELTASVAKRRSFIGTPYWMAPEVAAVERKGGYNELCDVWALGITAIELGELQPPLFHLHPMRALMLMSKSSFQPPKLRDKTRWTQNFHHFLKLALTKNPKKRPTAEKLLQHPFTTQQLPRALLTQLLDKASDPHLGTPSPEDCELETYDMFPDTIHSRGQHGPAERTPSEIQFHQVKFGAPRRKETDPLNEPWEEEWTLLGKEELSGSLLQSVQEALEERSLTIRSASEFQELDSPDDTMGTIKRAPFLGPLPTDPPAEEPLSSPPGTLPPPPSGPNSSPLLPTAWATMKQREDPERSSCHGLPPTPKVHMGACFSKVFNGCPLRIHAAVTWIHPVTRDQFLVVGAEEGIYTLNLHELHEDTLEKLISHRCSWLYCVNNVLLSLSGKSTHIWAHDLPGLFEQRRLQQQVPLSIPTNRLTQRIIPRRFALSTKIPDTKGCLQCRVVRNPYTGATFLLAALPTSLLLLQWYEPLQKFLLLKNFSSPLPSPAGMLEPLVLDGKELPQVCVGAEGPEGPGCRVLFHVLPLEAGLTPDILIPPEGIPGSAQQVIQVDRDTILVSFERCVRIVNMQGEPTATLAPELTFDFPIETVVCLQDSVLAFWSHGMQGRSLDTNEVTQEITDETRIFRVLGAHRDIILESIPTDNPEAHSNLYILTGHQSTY
Description: Inhibition of MAP4K2 (unknown origin) at 1 uM by Ambit Kinomescan binding assay relative to control; values are per cent of control.

Assay [4] deals with Serine/threonine-protein kinase SMG1 (Homo sapiens) (UniProt Q96Q15). Description: Inhibition of SMG1 ATP labeling site harbouring DTVTIHSVGGTITILPTKTKPK in human A-375 cells at 0.5 uM by KiNativ Profiling analysis relative to control. In kind it is cell-based. In short, it runs like this:
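Live A375 melanoma cells treated with compound at 5 or 0.5 μM, then lysed. Lysate kinases were labeled with a lysine-reactive ATP or ADP-biotin probe. Inhibition was read as protection of labeling sites from the probe.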

Sequence of Serine/threonine-protein kinase SMG1 (Homo sapiens) (Q96Q15 whole entry): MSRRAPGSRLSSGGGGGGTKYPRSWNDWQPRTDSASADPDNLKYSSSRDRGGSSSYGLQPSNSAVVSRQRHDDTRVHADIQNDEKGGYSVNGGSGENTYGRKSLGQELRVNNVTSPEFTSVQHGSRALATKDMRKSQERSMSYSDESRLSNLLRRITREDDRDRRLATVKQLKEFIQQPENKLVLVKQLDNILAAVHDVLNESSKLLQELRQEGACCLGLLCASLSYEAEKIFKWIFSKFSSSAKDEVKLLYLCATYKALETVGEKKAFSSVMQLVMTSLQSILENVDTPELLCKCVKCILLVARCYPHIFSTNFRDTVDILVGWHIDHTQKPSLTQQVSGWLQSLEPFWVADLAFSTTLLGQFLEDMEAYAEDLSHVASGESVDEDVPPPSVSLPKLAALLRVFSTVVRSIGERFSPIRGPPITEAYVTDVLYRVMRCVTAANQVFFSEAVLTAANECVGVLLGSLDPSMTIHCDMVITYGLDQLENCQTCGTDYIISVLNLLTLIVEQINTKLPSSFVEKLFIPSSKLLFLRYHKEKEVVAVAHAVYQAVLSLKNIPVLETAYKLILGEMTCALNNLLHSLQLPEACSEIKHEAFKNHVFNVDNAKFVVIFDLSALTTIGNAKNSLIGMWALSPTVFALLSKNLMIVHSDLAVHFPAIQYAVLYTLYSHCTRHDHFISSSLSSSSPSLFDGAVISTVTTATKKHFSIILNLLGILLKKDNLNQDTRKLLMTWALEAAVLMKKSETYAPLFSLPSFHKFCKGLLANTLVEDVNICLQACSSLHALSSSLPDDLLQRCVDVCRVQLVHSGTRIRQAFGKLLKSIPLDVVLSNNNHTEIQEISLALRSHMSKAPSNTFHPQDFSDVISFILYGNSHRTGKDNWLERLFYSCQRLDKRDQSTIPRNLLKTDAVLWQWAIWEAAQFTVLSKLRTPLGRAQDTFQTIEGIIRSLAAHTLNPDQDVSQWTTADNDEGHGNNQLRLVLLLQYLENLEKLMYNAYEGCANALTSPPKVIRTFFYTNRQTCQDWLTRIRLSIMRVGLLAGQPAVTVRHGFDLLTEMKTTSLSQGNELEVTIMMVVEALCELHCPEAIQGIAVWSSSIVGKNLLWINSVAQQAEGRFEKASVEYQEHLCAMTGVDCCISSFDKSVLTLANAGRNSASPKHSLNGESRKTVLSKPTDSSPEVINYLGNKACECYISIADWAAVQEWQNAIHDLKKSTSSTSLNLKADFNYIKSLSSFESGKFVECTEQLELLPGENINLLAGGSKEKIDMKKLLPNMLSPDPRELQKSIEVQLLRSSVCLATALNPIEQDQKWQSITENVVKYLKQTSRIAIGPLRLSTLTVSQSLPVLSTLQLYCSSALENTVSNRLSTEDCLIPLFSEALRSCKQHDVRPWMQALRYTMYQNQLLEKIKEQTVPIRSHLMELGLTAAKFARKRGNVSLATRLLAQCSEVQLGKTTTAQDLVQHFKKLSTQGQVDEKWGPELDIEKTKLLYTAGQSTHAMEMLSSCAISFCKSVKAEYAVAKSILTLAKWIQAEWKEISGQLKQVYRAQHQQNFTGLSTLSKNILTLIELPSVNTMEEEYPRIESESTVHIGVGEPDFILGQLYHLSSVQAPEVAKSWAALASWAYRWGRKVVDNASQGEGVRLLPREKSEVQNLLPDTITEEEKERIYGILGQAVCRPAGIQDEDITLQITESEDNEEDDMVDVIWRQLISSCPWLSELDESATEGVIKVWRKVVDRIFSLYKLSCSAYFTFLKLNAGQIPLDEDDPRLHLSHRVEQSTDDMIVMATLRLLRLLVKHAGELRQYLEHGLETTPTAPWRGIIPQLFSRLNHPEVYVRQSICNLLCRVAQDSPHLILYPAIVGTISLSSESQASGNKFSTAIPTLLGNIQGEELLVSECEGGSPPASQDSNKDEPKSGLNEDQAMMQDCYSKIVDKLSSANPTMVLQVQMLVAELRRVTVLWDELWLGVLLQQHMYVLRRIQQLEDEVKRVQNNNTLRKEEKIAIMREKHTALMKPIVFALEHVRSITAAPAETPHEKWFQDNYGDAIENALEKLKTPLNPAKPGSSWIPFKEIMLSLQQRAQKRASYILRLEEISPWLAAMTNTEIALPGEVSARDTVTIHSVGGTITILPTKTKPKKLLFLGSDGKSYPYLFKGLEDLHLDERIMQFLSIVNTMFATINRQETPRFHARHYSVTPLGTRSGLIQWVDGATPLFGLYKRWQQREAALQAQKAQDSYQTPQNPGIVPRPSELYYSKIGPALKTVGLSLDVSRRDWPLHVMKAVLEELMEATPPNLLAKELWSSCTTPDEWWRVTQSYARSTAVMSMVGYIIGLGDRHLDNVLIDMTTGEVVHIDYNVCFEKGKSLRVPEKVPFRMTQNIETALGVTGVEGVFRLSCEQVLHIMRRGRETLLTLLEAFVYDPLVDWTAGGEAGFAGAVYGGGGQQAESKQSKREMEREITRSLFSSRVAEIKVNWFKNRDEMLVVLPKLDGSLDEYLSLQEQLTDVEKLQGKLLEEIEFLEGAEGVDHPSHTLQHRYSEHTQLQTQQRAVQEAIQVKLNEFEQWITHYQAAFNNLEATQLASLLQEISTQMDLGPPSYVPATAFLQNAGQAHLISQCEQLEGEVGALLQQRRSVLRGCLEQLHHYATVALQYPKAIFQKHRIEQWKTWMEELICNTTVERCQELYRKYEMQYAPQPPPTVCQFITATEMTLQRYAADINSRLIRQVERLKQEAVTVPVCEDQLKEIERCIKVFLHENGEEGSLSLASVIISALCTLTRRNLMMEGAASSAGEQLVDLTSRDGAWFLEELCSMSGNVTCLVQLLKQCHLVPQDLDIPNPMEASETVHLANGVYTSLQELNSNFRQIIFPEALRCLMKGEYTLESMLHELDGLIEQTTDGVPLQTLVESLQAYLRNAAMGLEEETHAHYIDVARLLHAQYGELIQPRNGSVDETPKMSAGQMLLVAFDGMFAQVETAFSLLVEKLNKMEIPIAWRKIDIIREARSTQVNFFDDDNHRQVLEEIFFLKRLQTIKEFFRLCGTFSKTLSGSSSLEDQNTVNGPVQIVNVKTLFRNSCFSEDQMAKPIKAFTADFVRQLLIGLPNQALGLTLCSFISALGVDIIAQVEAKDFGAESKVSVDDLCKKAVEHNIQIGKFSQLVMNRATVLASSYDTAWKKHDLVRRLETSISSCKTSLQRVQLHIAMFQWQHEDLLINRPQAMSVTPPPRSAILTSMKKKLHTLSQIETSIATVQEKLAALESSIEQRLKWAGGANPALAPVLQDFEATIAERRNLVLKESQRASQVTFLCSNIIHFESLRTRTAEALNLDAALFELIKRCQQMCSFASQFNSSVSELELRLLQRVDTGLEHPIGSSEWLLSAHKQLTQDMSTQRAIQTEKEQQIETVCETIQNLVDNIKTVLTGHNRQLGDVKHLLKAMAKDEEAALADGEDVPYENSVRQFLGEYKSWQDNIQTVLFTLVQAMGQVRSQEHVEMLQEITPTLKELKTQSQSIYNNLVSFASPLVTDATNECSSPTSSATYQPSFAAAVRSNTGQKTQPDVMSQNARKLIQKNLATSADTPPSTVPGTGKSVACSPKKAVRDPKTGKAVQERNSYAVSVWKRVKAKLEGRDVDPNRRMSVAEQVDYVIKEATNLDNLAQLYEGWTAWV
Sequence of Protein kinase C beta type (Homo sapiens) (P05771 2-671 limits assumed): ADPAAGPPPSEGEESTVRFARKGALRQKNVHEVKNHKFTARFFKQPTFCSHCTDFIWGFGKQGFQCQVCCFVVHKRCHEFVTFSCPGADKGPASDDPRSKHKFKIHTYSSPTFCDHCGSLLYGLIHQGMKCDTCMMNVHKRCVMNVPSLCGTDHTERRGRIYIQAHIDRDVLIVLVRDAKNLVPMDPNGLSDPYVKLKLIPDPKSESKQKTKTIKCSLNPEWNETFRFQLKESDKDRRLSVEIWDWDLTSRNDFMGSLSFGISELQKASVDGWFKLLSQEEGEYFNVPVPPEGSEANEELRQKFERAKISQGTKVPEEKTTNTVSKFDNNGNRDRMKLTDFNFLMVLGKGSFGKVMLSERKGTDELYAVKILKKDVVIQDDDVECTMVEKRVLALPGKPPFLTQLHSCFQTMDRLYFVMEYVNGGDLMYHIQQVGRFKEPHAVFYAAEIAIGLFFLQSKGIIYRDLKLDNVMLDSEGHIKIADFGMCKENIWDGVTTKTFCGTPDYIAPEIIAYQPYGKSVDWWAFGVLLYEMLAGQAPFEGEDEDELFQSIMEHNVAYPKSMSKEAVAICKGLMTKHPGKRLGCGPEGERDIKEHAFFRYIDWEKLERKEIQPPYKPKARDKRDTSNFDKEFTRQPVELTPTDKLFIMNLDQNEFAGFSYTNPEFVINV

As to `CNc1cc(Oc2cc(C(=O)Nc3cc(N4CCN(C)CC4)cc(C(F)(F)F)c3)ccc2C)ncn1`, the inhibition in assay [1] worked out at 8.6%; in assay [2], 64.8%.

Compound `CCN1CCN(Cc2ccc(NC(=O)c3ccc(C)c(/C=C/c4cnc5[nH]ccc5c4OC)c3)cc2C(F)(F)F)CC1` registered a percent of control in assay [3] of 3.2%.

Consider `CCN1CCN(Cc2ccc(NC(=O)c3ccc(C)c(Oc4ccnc5[nH]ccc45)c3)cc2C(F)(F)F)CC1`, for which, in assay [4], the inhibition was -9.1%.
